Assay results taken from ChEMBL document CHEMBL1125507, “Synthesis and antihistaminic activity of some thiazolidin-4-ones” (J Med Chem, 1992).

Legend:
Assay type in all cases: functional, tissue-based
Histamine H1 receptor [1] = target: T1, Histamine H1 receptor (Cavia porcellus, UniProt P31389); test: (§1) In vitro for histamine H1 receptor antagonist activity against histamine-induced contractions on isolated guinea pig ileum; conditions: read-out: pA2 (converted)
Histamine H1 receptor [2] = target: T1, Histamine H1 receptor; test: as §1
Outline: (§2)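 Isolated ileum from guinea pigs of either sex (~250 g), tested with racemates. Percent inhibition is taken against the submaximal contraction to 0.5 μM histamine without drug, with six observations per drug concentration. IC50 is the concentration giving 50% inhibition. pA2 = −log KB by Schild, where KB = B/(x−1) and x is the histamine half-maximal concentration ratio with/without antagonist.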

Histamine H1 receptor [3] = target: T1, Histamine H1 receptor; test: Compound was tested in vitro for histamine H1-antagonist activity against histamine-induced contractions on isolated guinea pig ileum; outline: as §2

T1 sequence (P31389 whole entry): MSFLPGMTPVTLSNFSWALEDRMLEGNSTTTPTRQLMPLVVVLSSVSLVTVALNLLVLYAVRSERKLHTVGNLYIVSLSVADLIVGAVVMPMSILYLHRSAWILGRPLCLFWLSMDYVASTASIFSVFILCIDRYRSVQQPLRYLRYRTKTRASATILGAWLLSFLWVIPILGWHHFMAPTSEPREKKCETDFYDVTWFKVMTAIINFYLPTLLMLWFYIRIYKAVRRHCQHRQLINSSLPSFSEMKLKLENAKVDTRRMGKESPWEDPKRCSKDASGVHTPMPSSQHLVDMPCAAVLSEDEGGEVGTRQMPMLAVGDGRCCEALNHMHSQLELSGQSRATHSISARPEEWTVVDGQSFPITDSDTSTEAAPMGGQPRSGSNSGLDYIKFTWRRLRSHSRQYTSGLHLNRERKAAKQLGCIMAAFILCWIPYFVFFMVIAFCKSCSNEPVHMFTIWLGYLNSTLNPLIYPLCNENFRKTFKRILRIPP

Row | Structure (SMILES) | Kb (Histamine H1 receptor [1]) [nM] | IC50 (Histamine H1 receptor [2]) [nM] | IC50 (Histamine H1 receptor [3]) [nM]
1 | COc1ccc(C2SCC(=O)N2CCCN(C)C)cc1 (configuration not stated) | 10000 | > 100000 | –
2 | CN(C)CCCN1C(=O)CSC1c1ccncc1 (configuration not stated) | – | – | > 100000
3 | CN(C)CCCN1C(=O)CSC1c1cccc(Br)c1 (configuration not stated) | 398 | 60000 | –
4 | CN(C)CCCN1C(=O)CSC1c1cccc(F)c1 (configuration not stated) | 398 | 3100 | –
5 | CC(C)c1ccc(C2SCC(=O)N2CCCN(C)C)cc1 (configuration not stated) | 2 | 1000 | –
6 | Cc1ccc(C2SCC(=O)N2CCCN(C)C)cc1 (configuration not stated) | 5.01 | 1200 | –
7 | CN(C)CCCN1C(=O)CSC1c1ccc(F)cc1 (configuration not stated) | 79.4 | 24000 | –
8 | CN(C)CCN1C(=O)CSC1c1ccccc1 (configuration not stated) | – | > 100000 | –

Continued, values first:

Row | Kb (Histamine H1 receptor [1]) [nM] | IC50 (Histamine H1 receptor [2]) [nM] | IC50 (Histamine H1 receptor [3]) [nM] | Structure (SMILES)
9 | 2510 | 21000 | – | CN(C)CCCN1C(=O)CSC1c1ccc(Cl)cc1 (configuration not stated)
10 | 1000 | 40000 | – | CN(C)CCCN1C(=O)CSC1c1ccc(N)cc1 (configuration not stated)
11 | 39.8 | 20000 | – | CN(C)CCCN1C(=O)CSC1c1ccccc1 (configuration not stated)
12 | 39.8 | 2300 | – | CN(C)CCCN1C(=O)CSC1c1ccc(Br)cc1 (configuration not stated)
13 | 3980 | > 100000 | – | CN(C)CCCN1C(=O)CSC1c1cccc([N+](=O)[O-])c1 (configuration not stated)
14 | 398 | 25000 | – | COc1cccc(C2SCC(=O)N2CCCN(C)C)c1 (configuration not stated)
15 | 20 | 5000 | – | Cc1cccc(C2SCC(=O)N2CCCN(C)C)c1 (configuration not stated)
16 | 6310 | > 100000 | – | CN(C)CCCN1C(=O)CSC1c1ccc([N+](=O)[O-])cc1 (configuration not stated)
17 | 631 | 2200 | – | CN(C)CCCN1C(=O)CSC1c1cccc(Cl)c1 (configuration not stated)
